From ChEMBL document CHEMBL4431385, “Substituted tetracyclic indole core derivatives of HCV NS5A inhibitor MK-8742” (Bioorg Med Chem Lett, 2016)
Residue numbers refer to the chain shown, from its start.

How the values were obtained:
[1] = target: T1, Nonstructural protein 5A (Hepatitis C virus) (UniProt Q5L478); test: Inhibition of HCV GT1b NS5A assessed as suppression of replicon RNA level by real-time PCR analysis; settings: Hepatitis C virus subtype 1b
T1 sequence (whole entry): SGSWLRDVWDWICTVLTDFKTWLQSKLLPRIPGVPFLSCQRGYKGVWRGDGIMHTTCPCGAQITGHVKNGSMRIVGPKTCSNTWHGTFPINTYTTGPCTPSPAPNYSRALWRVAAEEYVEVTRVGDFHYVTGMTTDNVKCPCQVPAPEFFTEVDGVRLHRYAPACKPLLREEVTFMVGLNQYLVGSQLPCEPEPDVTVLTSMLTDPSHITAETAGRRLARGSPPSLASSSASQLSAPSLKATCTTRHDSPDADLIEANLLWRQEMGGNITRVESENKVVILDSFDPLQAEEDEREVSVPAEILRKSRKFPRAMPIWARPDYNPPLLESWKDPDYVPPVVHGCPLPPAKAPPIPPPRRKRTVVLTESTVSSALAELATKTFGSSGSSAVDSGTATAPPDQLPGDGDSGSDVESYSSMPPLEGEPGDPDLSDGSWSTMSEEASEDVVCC

[2] = target: T1, Nonstructural protein 5A (Hepatitis C virus); test: Inhibition of HCV GT1a NS5A assessed as suppression of replicon RNA level by real-time PCR analysis; settings: Hepatitis C virus subtype 1a
[3] = system: Nonstructural protein 5A (Hepatitis C virus), Q5L478 [UNDEFINED MUTATION]; test: Inhibition of HCV GT1a NS5A L31V mutant assessed as suppression of replicon RNA level by real-time PCR analysis; settings: Hepatitis C virus subtype 1a
[4] = system: T2, Nonstructural protein 5A (Hepatitis C virus), Q5L478 [Y93H]; test: Inhibition of HCV GT1a NS5A Y93H mutant assessed as suppression of replicon RNA level by real-time PCR analysis; settings: Hepatitis C virus subtype 1a
T2 sequence (whole entry): T1 sequence (whole entry) with Y93H

[5] = target: T1, Nonstructural protein 5A (Hepatitis C virus); test: Inhibition of HCV GT3a NS5A assessed as suppression of replicon RNA level by real-time PCR analysis; settings: Hepatitis C virus subtype 3a
[6] = target: T1, Nonstructural protein 5A (Hepatitis C virus); test: Inhibition of HCV GT2b NS5A assessed as suppression of replicon RNA level by real-time PCR analysis; settings: Hepatitis C virus subtype 2b
Outline: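 GT2b replicon, which carries the naturally occurring NS5A 31M resistance-associated variant; potency given as EC90 in nM.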

[7] = target: T1, Nonstructural protein 5A (Hepatitis C virus); test: Inhibition of HCV GT2a NS5A assessed as suppression of replicon RNA level by real-time PCR analysis; settings: Hepatitis C virus subtype 2a
[8] = target: T1, Nonstructural protein 5A (Hepatitis C virus); test: Inhibition of HCV GT4a NS5A assessed as suppression of replicon RNA level by real-time PCR analysis; settings: Hepatitis C virus subtype 4a

Row | SMILES | EC90 [1] [nM] | EC90 [2] [nM] | EC90 [3] [nM] | EC90 [4] [nM] | EC90 [5] [nM] | EC90 [6] [nM] | EC90 [7] [nM] | EC90 [8] [nM]
1 | COC(=O)N[C@H](C(=O)N1CCC[C@H]1c1ncc(-c2ccc3c(c2)cc2n3C(c3cccc(OC)c3)Oc3cc(-c4cnc([C@@H]5C[C@@H](F)CN5C(=O)[C@@H](NC(=O)OC)C(C)C)[nH]4)cc(F)c3-2)[nH]1)C(C)C (some centres undefined) | 0.007 | 0.002 | 0.3 | 0.6 | 0.1 | 19 | – | –
2 | COC(=O)N[C@H](C(=O)N1CCC[C@H]1c1ncc(-c2ccc3c(c2)cc2n3C(c3ccccc3)Oc3cc(-c4cnc([C@@H]5C[C@@H](F)CN5C(=O)[C@@H](NC(=O)OC)C(C)C)[nH]4)cc(F)c3-2)[nH]1)C(C)C (mixture of isomers) | 0.003 | 0.004 | 2 | 1 | 0.1 | 16 | 0.04 | 0.07
3 | COC(=O)N[C@H](C(=O)N1CCC[C@H]1c1ncc(-c2ccc3c(c2)cc2n3[C@H](c3ccccc3)Oc3c-2ccc(-c2cnc([C@@H]4CCCN4C(=O)[C@@H](NC(=O)OC)C(C)C)[nH]2)c3F)[nH]1)C(C)C | 0.003 | 0.04 | 36 | > 100 | > 10 | > 100 | 0.4 | 1
4 | COC(=O)N[C@H](C(=O)N1CCC[C@H]1c1ncc(-c2ccc3c(c2)O[C@@H](c2ccccc2)n2c-3c(F)c3cc(-c4cnc([C@@H]5CCCN5C(=O)[C@@H](NC(=O)OC)C(C)C)[nH]4)ccc32)[nH]1)C(C)C | 0.007 | 0.007 | 0.7 | 25 | 0.3 | 15 | 0.004 | 0.06
5 | COC(=O)N[C@H](C(=O)N1C[C@H](F)C[C@H]1c1ncc(-c2cc(F)c3c(c2)OC(c2cccc(OC)c2)n2c-3cc3cc(-c4cnc([C@@H]5C[C@@H](F)CN5C(=O)[C@@H](NC(=O)OC)C(C)C)[nH]4)ccc32)[nH]1)C(C)C (some centres undefined) | 0.007 | 0.006 | 2 | 0.07 | – | 39 | – | –
6 | COC(=O)N[C@H](C(=O)N1CCC[C@H]1c1ncc(-c2ccc3c(c2)OCn2c-3cc3cc(-c4cnc([C@@H]5CCCN5C(=O)[C@@H](NC(=O)OC)C(C)C)[nH]4)ccc32)[nH]1)C(C)C | 0.02 | 0.02 | 7 | 100 | 1 | 76 | 0.02 | 0.2
7 | COC(=O)N[C@H](C(=O)N1CCC[C@H]1c1ncc(-c2ccc3c(c2)OCn2c-3cc3cc(-c4cnc([C@@H]5CCCN5C(=O)[C@@H](NC(=O)OC)C(C)C)[nH]4)c(F)cc32)[nH]1)C(C)C | 0.007 | 0.007 | 68 | 77 | 5 | 150 | 0.02 | 0.2
8 | COC(=O)N[C@H](C(=O)N1CCC[C@H]1c1ncc(-c2cc(F)c3c(c2)O[C@@H](c2ccccc2)n2c-3c(Cl)c3cc(-c4cnc([C@@H]5CCCN5C(=O)[C@@H](NC(=O)OC)C(C)C)[nH]4)ccc32)[nH]1)C(C)C | 0.006 | 0.02 | 0.4 | 51 | 2 | 42 | 0.03 | 0.04
9 | COC(=O)N[C@H](C(=O)N1C[C@H](F)C[C@H]1c1ncc(-c2cc(F)c3c(c2)OC(c2cccc(OC(F)(F)F)c2)n2c-3cc3cc(-c4cnc([C@@H]5C[C@@H](F)CN5C(=O)[C@@H](NC(=O)OC)C(C)C)[nH]4)ccc32)[nH]1)C(C)C (some centres undefined) | 0.005 | 0.006 | 7 | 0.2 | – | 52 | – | –
